Data set [1] can be described thus: Cytotoxicity against human MT4 cells after 96 hrs by MTT assay. It counts as cell-based. The note with it: MT4 cells. Put shortly: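 Exponentially growing MT-4 cells at 1 × 10^5 cells/mL in RPMI-1640 with 10% FCS, exposed to serial compound dilutions at 37 °C, 5% CO2. Viability by MTT after 96 h; CC50 is the concentration reducing viability of mock-infected cells by 50%.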

A short description of data set [2]: Cytotoxicity against MDBK cells after 48 to 96 hrs by MTT assay. The class given is cell-based, Bos taurus. The note with it: cattle, MDBK cells. The method in brief:
(§1)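 Cell seeding: MDBK at 6 × 10^5 cells/mL in MEM-E with 10% horse serum and 1 mM Na pyruvate; BHK at 1 × 10^6 cells/mL in MEM-E with 10% FBS. Serial compound dilutions, 37 °C, 5% CO2. Viability of mock-infected cells by MTT after 48–96 h; CC50 is the concentration reducing viability by 50%.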

The nature of data set [3]: Cytotoxicity against BHK cells after 48 to 96 hrs by MTT assay. The class given is cell-based, Mesocricetus auratus. The note with it: hamster. The method in brief:
as §1

Data set [4] can be described thus: Cytotoxicity against african green monkey Vero cells. The class given is cell-based. Conditions: chlorocebus sabaeus. Put shortly: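 Vero 76 monolayers exposed to serial compound dilutions, run in parallel on the same 24-well plates as the plaque-reduction assays. CC50 is the concentration reducing viability of mock-infected cells by 50%.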
Data set [5] relates to Human immunodeficiency virus 1. Put plainly: Antiviral activity against HIV1 3B infected in human MT4 cells assessed as protection from virus-induced cytopathogenicity after 4 days by MTT method. It counts as functional, organism-based. The method in brief: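 MT-4 cells, 1 × 10^4/well in RPMI with or without serial compound dilutions, infected with HIV-1 IIIB, 100 CCID50 (m.o.i. 0.01). Protection from virus-induced cytopathogenicity read by MTT.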
For orientation: Damage to the host cells serves as the signal in cytopathic effect assays.

In data set [6] the test system is Vesicular stomatitis virus. Put plainly: Antiviral activity against VSV Indiana lab infected in african green monkey Vero cells after 2 days by plaque reduction assay. The class given is functional, organism-based. In general terms: In a plaque reduction assay, fewer plaques than in the control indicate reduced infectivity or spread.
Data set [7] has as its system Bovine viral diarrhea virus 1. Put plainly: Antiviral activity against Bovine viral diarrhea virus NADL infected in MDBK cells assessed as protection from virus-induced cytopathogenicity after 3 to 4 days by MTT method. The note with it: Bovine viral diarrhea virus isolates and strains, MDBK. It counts as functional, organism-based, Bovine viral diarrhea virus 1-NADL. The method in brief:
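Cytopathogenicity protection assay. MDBK cells at 3 × 10^4/well, grown overnight to confluence. Infected with BVDV NADL at m.o.i. 0.01 in MEM-E with 0.5% inactivated FBS, 1 mM Na pyruvate and 1% kanamycin. Serial compound dilutions added after 1 h. After 3–4 days at 37 °C, viability read by MTT; EC50 is the concentration giving 50% protection.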

The subject of a further data set is Yellow fever virus. Kind of data set: Antiviral activity against Yellow fever virus 17D infected in BHK cells assessed as protection from virus-induced cytopathogenicity after 3 to 4 days by MTT method. The class given is functional, organism-based.
The test system of the next data set is Coxsackievirus B2. Put plainly: Antiviral activity against Human coxsackievirus B2 Ohio-1 infected in african green monkey Vero cells after 3 days by plaque reduction assay. Conditions: Enterovirus B, Vero, 72 h. It counts as functional, organism-based, Coxsackievirus B2 (strain Ohio-1). The method in brief: (§2)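 Plaque reduction assay. Vero 76 cells at 2 × 10^5/well, grown overnight to confluence in D-MEM with 10% FBS. Infected 2 h with 50–100 PFU/well, unadsorbed virus removed. Overlay of D-MEM with 1% inactivated FBS and 0.75% methylcellulose, with or without serial compound dilutions. Incubated at 37 °C for 3 days (HSV-1 KOS, CVB-2 Ohio-1) or 5 days (RSV A2). Fixed and stained with crystal violet in 50% ethanol; plaques counted; EC50 by linear regression.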

In a further data set the test system is Poliovirus 1. Put plainly: Antiviral activity against Polio virus type1 Sabin strain Chat infected in african green monkey Vero cells after 2 days by plaque reduction assay. The note with it: Enterovirus C, 48 h. The class given is functional, organism-based, Human poliovirus 1 strain Sabin.
The subject of another data set is Human alphaherpesvirus 1. Put plainly: Antiviral activity against HSV1 KOS infected in african green monkey Vero cells after 3 days by plaque reduction assay. It counts as functional, organism-based. The note with it: Human alphaherpesvirus 1, KOS, 72 h. Put shortly:
as §2

The test system of data set [8] is Respiratory syncytial virus. Put plainly: Antiviral activity against RSV A2 infected in african green monkey Vero cells after 5 days by plaque reduction assay. It counts as functional, organism-based. Conditions: for EC50: human respiratory syncytial virus, A2, Vero, 120 h. Put shortly:
as §2

The next data set has as its system Vaccinia virus. Kind of data set: Antiviral activity against Vaccinia virus Elstree-Lister infected in african green monkey Vero cells after 3 days by plaque reduction assay. The note with it: Orthopoxvirus vaccinia; for EC50: 72 h. The class given is functional, organism-based.
Data set [9] has as its system Mammalian orthoreovirus 1. Kind of data set: Antiviral activity against Reovirus 1 3651 infected in BHK21 cells assessed as protection from virus-induced cytopathogenicity after 3 to 4 days by MTT method. It counts as functional, organism-based. The note with it: for Activity: BHK-21.

Each structure is given as a SMILES string. Active and inactive are the calls of the source. Unless noted, no cut-off for these calls is given here.

Take `Cn1c(-c2ccc(NC(=O)CN3CCSCC3)cc2)nc2cc(C(F)(F)F)ccc21`: the midpoint of cytotoxicity in data set [1], the CC50 at 96 h, lay at 10 µM. In addition, the CC50 in [2], in data set [3] and in data set [4] was over 100 µM in each case. Further, the outcome (in data set [5]; in [6]; in [8]; with Vaccinia virus; in data set [9]) was inactive. Moreover, the 50% effective concentration (EC50) (commonly the concentration at which the effect is half-maximal) was 8 µM in [7]; 46 µM in the data set with Yellow fever virus; 22 µM with Coxsackievirus B2; over 100 µM with Poliovirus 1; over 100 µM with Human alphaherpesvirus 1.
As to `CCC(=O)Nc1ccc(-c2nc3cc(C(F)(F)F)ccc3n2C23CC4CC(CC(C4)C2)C3)cc1`, in data set [1], the midpoint of cytotoxicity, the CC50 at 96 h, lay at 86 µM. For the same compound, the CC50 in data set [2], in [3] and in data set [4] was over 100 µM each time. Besides, the result (in data set [5]; in data set [6]; in data set [8]; in the data set on Vaccinia virus; in [9]) was inactive. Moreover, the EC50 (in [7]; in the data set on Yellow fever virus; in the data set with Coxsackievirus B2; with Poliovirus 1; with Human alphaherpesvirus 1) was over 100 µM each time.
On to `Cn1c(-c2ccc(NC(=O)CN3CCCC3)cc2)nc2cc(C(F)(F)F)ccc21`, for which, in [1], the midpoint of cytotoxicity, the CC50 at 96 h, lay at 16 µM. The CC50 – broadly, the concentration at which the toxic effect on the cells reaches its halfway point – in data set [2] is 65 µM; in data set [3], 27 µM; in data set [4], over 100 µM. Also, the result (in data set [5]; in data set [6]; in data set [8]; with Vaccinia virus; in data set [9]) was inactive. The EC50 in data set [7] is 7 µM; in the data set with Yellow fever virus, over 27 µM; with Coxsackievirus B2 it was 13 µM; with Poliovirus 1 it was 50 µM; in the data set with Human alphaherpesvirus 1, 51 µM.
In turn, `Nc1ccc(-c2nc3cc(C(F)(F)F)ccc3n2C23CC4CC(CC(C4)C2)C3)cc1` showed a CC50 at 96 h in [1] of 19 µM. Moreover, the results for the half-maximal cytotoxic concentration (CC50) in data set [2], in [3] and in data set [4] were 19 µM, 16 µM and 60 µM, respectively. Besides, the outcome (in [5]; in data set [6]; in data set [8]; with Vaccinia virus; in [9]) was inactive. For the same compound, the EC50 in data set [7] was 7 µM; with Yellow fever virus, over 16 µM; in the data set on Coxsackievirus B2, 11 µM; in the data set on Poliovirus 1, over 60 µM; with Human alphaherpesvirus 1, over 60 µM.
`CCC(=O)Nc1ccc(-c2nc3cc(C(F)(F)F)ccc3n2C2CCCCC2)cc1` had a CC50 at 96 h in data set [1] of 17 µM. The results for the CC50 in data set [2], in data set [3] and in [4] were 18 µM, 15 µM and over 100 µM, respectively. The result (in data set [5]; in data set [6]; in [8]; in the data set on Vaccinia virus; in [9]) was inactive. For the same compound, the EC50 was over 18 µM in data set [7]; over 15 µM in the data set on Yellow fever virus; 7 µM with Coxsackievirus B2; 30 µM in the data set on Poliovirus 1; over 100 µM with Human alphaherpesvirus 1.
In [1], `CCC(=O)Nc1ccc(-c2nc3cc(C(F)(F)F)ccc3n2C)cc1` gave a CC50 at 96 h of 8 µM. Besides, the CC50 in data set [2], in [3] and in [4] was over 100 µM in each case. Also, the result (in [5]; in data set [6]; in [8]; in the data set with Vaccinia virus; in data set [9]) was inactive. Moreover, the EC50 (in [7]; in the data set with Yellow fever virus; in the data set on Coxsackievirus B2; in the data set on Poliovirus 1; in the data set on Human alphaherpesvirus 1) was over 100 µM throughout.
As for `CC(=O)Nc1ccc(-c2nc3cc(C(F)(F)F)ccc3n2C2CCCCC2)cc1`, it took 24 µM to reach half-maximal cytotoxicity in data set [1] (CC50 at 96 h). In addition, the figures for the cytotoxic concentration (CC50) in data set [2], in data set [3] and in data set [4] were 17 µM, 15 µM and 30 µM, respectively. Further, the outcome (in data set [5]; in data set [6]; in data set [8]; with Vaccinia virus; in data set [9]) was inactive. The EC50 was over 17 µM in [7]; over 15 µM in the data set on Yellow fever virus; 9 µM in the data set on Coxsackievirus B2; over 30 µM with Poliovirus 1; over 30 µM in the data set on Human alphaherpesvirus 1.
Take `CCN(CC)CC(=O)Nc1ccc(-c2nc3cc(C(F)(F)F)ccc3n2C)cc1`: in data set [1], it took 9 µM to reach half-maximal cytotoxicity (CC50 at 96 h). In addition, the CC50 is 57 µM in data set [2], 16 µM in data set [3] and 90 µM in [4]. Also, the result (in [5]; in data set [6]; in data set [8]; in the data set on Vaccinia virus; in [9]) was inactive. For the same compound, the EC50 is 10 µM in data set [7]; 7 µM with Yellow fever virus; 21 µM in the data set on Coxsackievirus B2; 35 µM with Poliovirus 1; over 90 µM with Human alphaherpesvirus 1.
For the compound `O=C(CCl)Nc1ccc(-c2nc3cc(C(F)(F)F)ccc3n2C23CC4CC(CC(C4)C2)C3)cc1`, the midpoint of cytotoxicity in data set [1], the CC50 at 96 h, lay at 0.3 µM. Also, the CC50 in data set [2] is 18 µM; in data set [3] it was 51 µM; in data set [4], over 100 µM. Further, the outcome (in data set [5]; in [6]; in data set [8]; in the data set with Vaccinia virus; in [9]) was inactive. For the same compound, the EC50 is over 18 µM in [7]; over 51 µM in the data set on Yellow fever virus; over 100 µM with Coxsackievirus B2; over 100 µM in the data set with Poliovirus 1; over 100 µM with Human alphaherpesvirus 1.
As for `Nc1ccc(-c2nc3ccccc3[nH]2)cc1`, the 50% cytotoxic concentration (CC50) at 96 h in data set [1] came out at 81 µM. Also, the CC50 in data set [2], in data set [3] and in data set [4] was over 100 µM in each case. Also, the result in [5] and in data set [6] was inactive. In addition, the EC50 in data set [7] is 16 µM; in the data set on Yellow fever virus it was over 100 µM; in the data set with Coxsackievirus B2, 19 µM; in the data set with Poliovirus 1, over 100 µM; with Human alphaherpesvirus 1, over 100 µM; in data set [9] (Mammalian orthoreovirus 1, 3651, BHK-21), 85 µM.
In turn, `COc1ccc(-c2nc3cc([N+](=O)[O-])ccc3[nH]2)c(OC)c1` returned a CC50 at 96 h in data set [1] of over 100 µM. Moreover, the CC50 in [2], in [3] and in data set [4] was over 100 µM throughout. The result in data set [5] and in [6] was inactive. In addition, the EC50 in [7] was 45 µM; in the data set on Yellow fever virus, over 100 µM; in the data set with Coxsackievirus B2, over 100 µM; with Poliovirus 1, over 100 µM; in the data set on Human alphaherpesvirus 1, over 100 µM; in data set [8], over 100 µM. For the same compound, in the data set with Vaccinia virus, the EC50 is over 100 µM.
Consider `O=[N+]([O-])c1ccccc1-c1nc2ccccc2[nH]1`, for which the midpoint of cytotoxicity in data set [1], the CC50 at 96 h, lay at 60 µM. For the same compound, the CC50 in data set [2], in [3] and in [4] was over 100 µM throughout. The result in data set [5] and in data set [6] was inactive. Moreover, the EC50 was over 100 µM in data set [7]; over 100 µM with Yellow fever virus; over 100 µM with Coxsackievirus B2; over 100 µM with Poliovirus 1; over 100 µM with Human alphaherpesvirus 1; 40 µM in [8]. This compound also had a half-maximal effective concentration (EC50) in the data set with Vaccinia virus of over 100 µM.
